Consider twelve compounds from PubChem BioAssay.

SMILES strings stand for the structures. “And” between values parts separate entries of the source, which are not always exact repeats. Equal values may be shown once. The source made the active and inactive calls.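 Rule for the calls, unless noted: active = viability at or below 10% of carrier control in both of two separate runs; inconclusive = viability at or below 10% in only one of the two runs; inactive = the rest.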

Test [1] can be described thus: reduced viability of SK-BR-3 breast cancer cells – cell-based, 24 h, human, pilot screen (AID 572).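 Note: compound exposure lasted between 18 and 24 h rather than exactly 24 h; 100% = carrier-treated control wells.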 The following applies: SK-BR-3 viability, CellTiter-Glo luminescence, at 10 µM, stronger effect = lower value. (In general: Cellular ATP, detected with luciferase, serves as a proxy for viable cell number.)
Test [2] is described as follows: HUVEC growth inhibition – cell-based, human, primary screen (AID 575;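 active = viability at or below 30% in both replicate assays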;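 note: 100% = median of untreated cell wells with 0.1% DMSO on each plate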). The following applies: HUVEC proliferation, CellTiter-Glo luminescence, 72 h; at 10 µM; stronger effect = lower value. The essentials:
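Test system – primary HUVEC, no more than 12 passages · Dosing – one dose, 10 µM final, 0.1% DMSO · Times – 72 h treatment at 37 °C · Measured by – ATP-based CellTiter-Glo luminescent read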

The nature of test [3]: H69AR cell proliferation blockers – human, duplicate replicates, primary screen (AID 580;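 active = viability at or under a set limit in both replicates, limit being median viability minus 3 SD, cut at about 48% in these data, passing the limit was not always enough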;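 note: 100% = mean luminescence of untreated wells and 0% = no signal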). The following applies: H69AR lung tumor cells viability, ATP luminescence, 72 h; at 10 µM; stronger effect = lower value.
A short description of test [4]: MRP1 drug-resistance reversers in H69AR cells – cell-based, doxorubicin co-treatment, pilot screen (AID 601;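 active = viability loss from added drug above about 55%, and viability with drug at most 40%, in both replicates, limit read from the data, passing the limit was not always enough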). The following applies: CellTiter-Glo, 72 h, at 10 µM; for differential viability (reversal): stronger effect = higher value.
Test [5] is described as follows: yeast transport mutant growth inhibition pilot in 384-well plates, post-Golgi transport modulator project (AID 636; in the data active = inhibition above about 31%). Particulars: absorbance 615 nm, about 18 h, stronger effect = higher value.
The nature of test [6]: growth suppression of yeast trafficking mutant, preliminary HTS, modulators of trafficking downstream of Golgi apparatus project, 1536-format plate, OD 615 nm (AID 637; in the data active = inhibition above about 30%). The following applies: yeast transport mutant growth, absorbance 615 nm, 18 h; stronger effect = higher value.
Setting [7] is: H69AR cells + 2 uM doxorubicin, measured here: viability with 2 uM doxorubicin, stronger effect = lower value.
[8] abbreviates: H69AR cells, compound alone cytotoxicity.

What is called viability is a read-out of living cells in per cent, often relative to untreated cells. As usually defined, the inhibition is the change of the read-out against control, counted positive when it falls. For `CCOC(=O)N1CCC(n2c(=S)[nH]c3cc(OC)c(OC)cc3c2=O)CC1`, the viability in test [1] was 114% (inactive); in test [2], 59.5% (inactive); in test [3], 57.1% (inactive); in test [4] (setting [7]) it was 59.1%; in test [4] (setting [8]), 57.1%. Moreover, the differential viability (reversal) in test [4] (H69AR cells + 2 uM doxorubicin) is -2.02% (inactive). The figures for the inhibition in test [5] and in test [6] were -4.16% (inactive) and -1.27% (inactive), respectively.

For `Cc1ccc(N(CC2=NCCN2)c2cccc(O)c2)cc1`, the viability in test [1] was 85% (inactive) and 113% (inactive); in test [2], 84.3% (inactive) and 64.3% (inactive); in test [3], 98.5% (inactive) and 92.6% (inactive); in test [4] (setting [7]), 100% and 80.7%; in test [4] (setting [8]), 98.5% and 92.6%. Besides, the differential viability (reversal) in test [4] (H69AR cells + 2 uM doxorubicin) was -1.66% (inactive) and 11.9% (inactive). Further, the inhibition in test [5] was -1.43% (inactive) and 1.17% (inactive); in test [6] it was -3.17% (inactive) and 0.5% (inactive).

Take `O=C(O)CCNC(=O)c1ccccc1`: the viability in test [1] was 84% (inactive); in test [2] it was 99.1% (inactive); in test [3] it was 98.7% (inactive); in test [4] (setting [7]) it was 90.7%; in test [4] (setting [8]), 98.7%. In addition, the differential viability (reversal) in test [4] (H69AR cells + 2 uM doxorubicin) was 7.94% (inactive). The inhibition in test [5] is 2.47% (inactive); in test [6], 1.17% (inactive).

As for `O=C(c1ccco1)N1CCN(CCCCN2C(=O)c3ccccc3C2=O)CC1`, the viability in test [1] was 102% (inactive); in test [2], 90.5% (inactive); in test [3] it was 79.9% (inactive); in test [4] (setting [7]), 92.2%; in test [4] (setting [8]), 79.9%. In addition, the differential viability (reversal) in test [4] (H69AR cells + 2 uM doxorubicin) is -12.3% (inactive). Also, the values for the inhibition in test [5] and in test [6] were -1.04% (inactive) and 0.32% (inactive), respectively.

`CC(=O)NCCCCCCNC(C)=O`: the viability in test [1] is 125% (inactive); in test [2], 100% (inactive); in test [3], 94.5% (inactive); in test [4] (setting [7]), 88.9%; in test [4] (setting [8]), 94.5%. Moreover, the differential viability (reversal) in test [4] (H69AR cells + 2 uM doxorubicin) was 5.61% (inactive). For the same compound, the inhibition in test [5] was 4.94% (inactive); in test [6] it was -1.17% (inactive).

As for `CCOc1ccc(-c2cc(C(=O)N3CCN(c4ccccn4)CC3)c3ccccc3n2)cc1`, the viability in test [1] was 127% (inactive); in test [2], 43.5% (inactive); in test [3] it was 12.5% (active); in test [4] (setting [7]), 79.2%; in test [4] (setting [8]), 12.5%. For the same compound, in test [4] (H69AR cells + 2 uM doxorubicin), the differential viability (reversal) was -66.7% (inactive). In addition, the inhibition in test [5] is 0.13% (inactive); in test [6] it was -0.49% (inactive).

As for `COC(=O)CCC(NC(=O)c1cc(-c2ccc3c(c2)OCCO3)oc1C)C(=O)OC` (stereo unspecified), the viability is 91% (inactive) in test [1]; 74.8% (inactive) in test [2]; 85.3% (inactive) in test [3]; 81.9% in test [4] (setting [7]); 85.3% in test [4] (setting [8]). Further, the differential viability (reversal) in test [4] (H69AR cells + 2 uM doxorubicin) is 3.48% (inactive). In addition, the inhibition in test [5] was -6.44% (inactive); in test [6], 0.81% (inactive).

For `CC(C)c1nc(NCC2CCCO2)c(C#N)c2c1COC(C)(C)C2` (stereo unspecified), the viability in test [1] was 95% (inactive); in test [2] it was 74.9% (inactive); in test [3], 89.1% (inactive); in test [4] (setting [7]), 84.4%; in test [4] (setting [8]), 89.1%. Besides, in test [4] (H69AR cells + 2 uM doxorubicin), the differential viability (reversal) is 4.7% (inactive). The inhibition in test [5] was -9.86% (inactive); in test [6] it was 13.9% (inactive).

On to `CC(C)N(C(=O)N1CCC(c2nc(-c3ccncc3)no2)CC1)C(C)C`, for which the viability is 79% (inactive) in test [1]; 105% (inactive) in test [2]; 102% (inactive) in test [3]; 106% in test [4] (setting [7]); 102% in test [4] (setting [8]). In addition, the differential viability (reversal) in test [4] (H69AR cells + 2 uM doxorubicin) is -3.66% (inactive). Besides, the inhibition in test [5] was -4.86% (inactive); in test [6], -5.64% (inactive).

As for `COc1ccc2c(c1)C1(Nc3ccccc3-c3nc4ccccc4n31)C(=O)N2` (stereo unspecified), the viability is 88% (inactive) in test [1]; 57.2% (inactive) in test [2]; 82.3% (inactive) in test [3]; 85.9% in test [4] (setting [7]); 82.3% in test [4] (setting [8]). Moreover, the differential viability (reversal) in test [4] (H69AR cells + 2 uM doxorubicin) is -3.61% (inactive). In addition, the inhibition in test [5] is -8.49% (inactive); in test [6] it was 4.19% (inactive).

Consider `CCOC(=O)c1c(NC(=O)OC)sc2c1CCC2`, for which the viability was 129% (inactive) in test [1]; 89.7% (inactive) in test [2]; 87.1% (inactive) in test [3]; 87.9% in test [4] (setting [7]); 87.1% in test [4] (setting [8]). Further, the differential viability (reversal) in test [4] (H69AR cells + 2 uM doxorubicin) was -0.775% (inactive). Also, the inhibition in test [5] is 0.65% (inactive); in test [6], -4.75% (inactive).

Regarding `CN(CCc1ccccn1)c1ncnc2[nH]ncc12`, the viability in test [1] is 102% (inactive); in test [2], 116% (inactive); in test [3], 97.6% (inactive); in test [4] (setting [7]) it was 87.6%; in test [4] (setting [8]), 97.6%. The differential viability (reversal) in test [4] (H69AR cells + 2 uM doxorubicin) was 9.97% (inactive). The inhibition in test [5] was -6.62% (inactive); in test [6] it was -2.36% (inactive).
